Data as given in ChEMBL document CHEMBL3576819, “Design, synthesis, biological evaluation and molecular docking studies of phenylpropanoid derivatives as potent anti-hepatitis B virus agents” (Eur J Med Chem, 2015).

Columns and labels:
[1] = Cytotoxicity against human HepG2.2.15 cells assessed as cell death after 9 days by MTT assay; format: cell-based, HepG2 2.2.15
In short: (§1)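 HepG2.2.15 cells (MEM, 10% FBS, 380 µg/ml G418, 37 °C, 5% CO2) seeded at 1×10^5 cells/ml, cultured 24 h, then exposed to various drug concentrations; drug-containing medium renewed every 3 d. OD read at 450 nm after 9 days; percent cell death calculated; CC50 = concentration killing 50% of cells. Means of at least two experiments.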

Hepatitis B virus [2] = test: Antiviral activity against Hepatitis B virus infected in human HepG2.2.15 cells assessed as inhibition of HBsAg secretion by ELISA; format: functional, organism-based; conditions: HepG2 2.2.15
In short: (§2)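 HepG2.2.15 cells (MEM, 10% FBS, 380 µg/ml G418) seeded at 1×10^5 cells/ml, held 24 h at 37 °C, then treated with various drug concentrations; medium with drug renewed every 3 d for up to 9 d. Culture medium sampled on days 3, 6 and 9, stored at -20 °C, and assayed for secreted antigen. Lamivudine as positive control; IC50 = 50% inhibition of secretion; means of at least two experiments.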

[3] = Selectivity index, ratio of CC50 for human HepG2.2.15 cells to IC50 for Hepatitis B virus infected in human HepG2.2.15 cells assessed as inhibition of HBsAg secretion; format: functional
In short: (§3)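 Selectivity index computed as CC50/IC50, with CC50 from cell death of HepG2.2.15 cells after 9 days of treatment (OD 450 nm) and IC50 from 50% inhibition of HBeAg or HBsAg secretion in the same cells; medium with drug renewed every 3 d.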

Hepatitis B virus [4] = test: Antiviral activity against Hepatitis B virus infected in human HepG2.2.15 cells assessed as inhibition of HBeAg secretion by ELISA; format: functional, organism-based; conditions: HepG2 2.2.15; in short: as §2
[5] = Selectivity index, ratio of CC50 for human HepG2.2.15 cells to IC50 for Hepatitis B virus infected in human HepG2.2.15 cells assessed as inhibition of HBeAg secretion; format: functional; in short: as §3
Hepatitis B virus [6] = test: Antiviral activity against Hepatitis B virus infected in human HepG2.2.15 cells assessed as inhibition of HBsAg secretion at 300 uM after 3 days by ELISA; format: functional; conditions: HepG2 2.2.15, 72 h; in short: as §2
Hepatitis B virus [7] = test: Antiviral activity against Hepatitis B virus infected in human HepG2.2.15 cells assessed as inhibition of HBsAg secretion at 150 uM after 3 days by ELISA; format: functional; conditions: HepG2 2.2.15, 72 h; in short: as §2
Hepatitis B virus [8] = test: Antiviral activity against Hepatitis B virus infected in human HepG2.2.15 cells assessed as inhibition of HBsAg secretion at 75 uM after 3 days by ELISA; format: functional; conditions: HepG2 2.2.15, 72 h; in short: as §2
Hepatitis B virus [9] = test: Antiviral activity against Hepatitis B virus infected in human HepG2.2.15 cells assessed as inhibition of HBsAg secretion at 300 uM after 6 days by ELISA; format: functional; conditions: HepG2 2.2.15, 144 h; in short: as §2
Hepatitis B virus [10] = test: Antiviral activity against Hepatitis B virus infected in human HepG2.2.15 cells assessed as inhibition of HBsAg secretion at 150 uM after 6 days by ELISA; format: functional; conditions: HepG2 2.2.15, 144 h; in short: as §2
Hepatitis B virus [11] = test: Antiviral activity against Hepatitis B virus infected in human HepG2.2.15 cells assessed as inhibition of HBsAg secretion at 75 uM after 6 days by ELISA; format: functional; conditions: HepG2 2.2.15, 144 h; in short: as §2
Hepatitis B virus [12] = test: Antiviral activity against Hepatitis B virus infected in human HepG2.2.15 cells assessed as inhibition of HBsAg secretion at 37.5 uM after 6 days by ELISA; format: functional; conditions: HepG2 2.2.15, 144 h; in short: as §2
Hepatitis B virus [13] = test: Antiviral activity against Hepatitis B virus infected in human HepG2.2.15 cells assessed as inhibition of HBsAg secretion at 300 uM after 9 days by ELISA; format: functional; conditions: HepG2 2.2.15, 216 h; in short: as §2
Hepatitis B virus [14] = test: Antiviral activity against Hepatitis B virus infected in human HepG2.2.15 cells assessed as inhibition of HBsAg secretion at 150 uM after 9 days by ELISA; format: functional; conditions: HepG2 2.2.15, 216 h; in short: as §2
Hepatitis B virus [15] = test: Antiviral activity against Hepatitis B virus infected in human HepG2.2.15 cells assessed as inhibition of HBsAg secretion at 75 uM after 9 days by ELISA; format: functional; conditions: HepG2 2.2.15, 216 h; in short: as §2
Hepatitis B virus [16] = test: Antiviral activity against Hepatitis B virus infected in human HepG2.2.15 cells assessed as inhibition of HBsAg secretion at 37.5 uM after 9 days by ELISA; format: functional; conditions: HepG2 2.2.15, 216 h; in short: as §2
Hepatitis B virus [17] = test: Antiviral activity against Hepatitis B virus infected in human HepG2.2.15 cells assessed as cell survival at 300 uM after 9 days (reference value: 100%); format: functional; conditions: HepG2 2.2.15, 216 h; in short: as §1
Hepatitis B virus [18] = test: Antiviral activity against Hepatitis B virus infected in human HepG2.2.15 cells assessed as cell survival at 150 uM after 9 days (reference value: 100%); format: functional; conditions: HepG2 2.2.15, 216 h; in short: as §1
Hepatitis B virus [19] = test: Antiviral activity against Hepatitis B virus infected in human HepG2.2.15 cells assessed as cell survival at 75 uM after 9 days (reference value: 100%); format: functional; conditions: HepG2 2.2.15, 216 h; in short: as §1
Hepatitis B virus [20] = test: Antiviral activity against Hepatitis B virus infected in human HepG2.2.15 cells assessed as cell survival at 37.5 uM after 9 days (reference value: 100%); format: functional; conditions: HepG2 2.2.15, 216 h; in short: as §1
Hepatitis B virus [21] = test: Antiviral activity against Hepatitis B virus infected in human HepG2.2.15 cells assessed as inhibition of HBeAg secretion at 300 uM after 3 days by ELISA; format: functional; conditions: HepG2 2.2.15, 72 h; in short: as §2
Hepatitis B virus [22] = test: Antiviral activity against Hepatitis B virus infected in human HepG2.2.15 cells assessed as inhibition of HBeAg secretion at 150 uM after 3 days by ELISA; format: functional; conditions: HepG2 2.2.15, 72 h; in short: as §2
Hepatitis B virus [23] = test: Antiviral activity against Hepatitis B virus infected in human HepG2.2.15 cells assessed as inhibition of HBeAg secretion at 75 uM after 3 days by ELISA; format: functional; conditions: HepG2 2.2.15, 72 h; in short: as §2
Hepatitis B virus [24] = test: Antiviral activity against Hepatitis B virus infected in human HepG2.2.15 cells assessed as inhibition of HBeAg secretion at 37.5 uM after 3 days by ELISA; format: functional; conditions: HepG2 2.2.15, 72 h; in short: as §2
Hepatitis B virus [25] = test: Antiviral activity against Hepatitis B virus infected in human HepG2.2.15 cells assessed as inhibition of HBeAg secretion at 300 uM after 6 days by ELISA; format: functional; conditions: HepG2 2.2.15, 144 h; in short: as §2
Hepatitis B virus [26] = test: Antiviral activity against Hepatitis B virus infected in human HepG2.2.15 cells assessed as inhibition of HBeAg secretion at 150 uM after 6 days by ELISA; format: functional; conditions: HepG2 2.2.15, 144 h; in short: as §2
Hepatitis B virus [27] = test: Antiviral activity against Hepatitis B virus infected in human HepG2.2.15 cells assessed as inhibition of HBeAg secretion at 75 uM after 6 days by ELISA; format: functional; conditions: HepG2 2.2.15, 144 h; in short: as §2
Hepatitis B virus [28] = test: Antiviral activity against Hepatitis B virus infected in human HepG2.2.15 cells assessed as inhibition of HBeAg secretion at 37.5 uM after 6 days by ELISA; format: functional; conditions: HepG2 2.2.15, 144 h; in short: as §2
Hepatitis B virus [29] = test: Antiviral activity against Hepatitis B virus infected in human HepG2.2.15 cells assessed as inhibition of HBeAg secretion at 300 uM after 9 days by ELISA; format: functional; conditions: HepG2 2.2.15, 216 h; in short: as §2
Hepatitis B virus [30] = test: Antiviral activity against Hepatitis B virus infected in human HepG2.2.15 cells assessed as inhibition of HBeAg secretion at 150 uM after 9 days by ELISA; format: functional; conditions: HepG2 2.2.15, 216 h; in short: as §2
Hepatitis B virus [31] = test: Antiviral activity against Hepatitis B virus infected in human HepG2.2.15 cells assessed as inhibition of HBeAg secretion at 75 uM after 9 days by ELISA; format: functional; conditions: HepG2 2.2.15, 216 h; in short: as §2
Hepatitis B virus [32] = test: Antiviral activity against Hepatitis B virus infected in human HepG2.2.15 cells assessed as inhibition of HBeAg secretion at 37.5 uM after 9 days by ELISA; format: functional; conditions: HepG2 2.2.15, 216 h; in short: as §2

## O=C(O)/C=C/c1ccc2c(c1)OCO2
[1]
  CC50 at 216 h: 503 µM
Hepatitis B virus [2]
  IC50: 433 µM
[3]
  Ratio CC50/IC50: 1.16
Hepatitis B virus [4]
  IC50: 526 µM
[5]
  Ratio CC50/IC50: 0.96

## COc1cc(/C=C/C(=O)O/N=C/c2ccccn2)cc(OC)c1OC
[1]
  CC50 at 216 h: 787 µM
Hepatitis B virus [2]
  IC50: 143 µM
[3]
  Ratio CC50/IC50: 5.52
Hepatitis B virus [4]
  IC50: 150 µM
[5]
  Ratio CC50/IC50: 5.25
Hepatitis B virus [6]
  inhibition at 300 µM: 15.1%
Hepatitis B virus [7]
  inhibition at 150 µM: 8.39%
Hepatitis B virus [8]
  inhibition at 75 µM: 2.96%
Hepatitis B virus [9]
  inhibition at 300 µM: 40.5%
Hepatitis B virus [10]
  inhibition at 150 µM: 29.6%
Hepatitis B virus [11]
  inhibition at 75 µM: 17.2%
Hepatitis B virus [12]
  inhibition at 37.5 µM: 12.7%
Hepatitis B virus [13]
  inhibition at 300 µM: 66.7%
Hepatitis B virus [14]
  inhibition at 150 µM: 47.3%
Hepatitis B virus [15]
  inhibition at 75 µM: 39.2%
Hepatitis B virus [16]
  inhibition at 37.5 µM: 24.1%
Hepatitis B virus [17]
  viability at 300 µM: 89%
Hepatitis B virus [18]
  viability at 150 µM: 98.1%
Hepatitis B virus [19]
  viability at 75 µM: 107%
Hepatitis B virus [20]
  viability at 37.5 µM: 108%
Hepatitis B virus [21]
  inhibition at 300 µM: 34.2%
Hepatitis B virus [22]
  inhibition at 150 µM: 28.2%
Hepatitis B virus [23]
  inhibition at 75 µM: 20.3%
Hepatitis B virus [24]
  inhibition at 37.5 µM: 13.4%
Hepatitis B virus [25]
  inhibition at 300 µM: 53.6%
Hepatitis B virus [26]
  inhibition at 150 µM: 35.1%
Hepatitis B virus [27]
  inhibition at 75 µM: 29.2%
Hepatitis B virus [28]
  inhibition at 37.5 µM: 21.4%
Hepatitis B virus [29]
  inhibition at 300 µM: 61.1%
Hepatitis B virus [30]
  inhibition at 150 µM: 47.9%
Hepatitis B virus [31]
  inhibition at 75 µM: 41.2%
Hepatitis B virus [32]
  inhibition at 37.5 µM: 30.2%

## COc1cc(C=O)cc(OC)c1OC
[1]
  CC50 at 216 h: > 1500 µM
